Results taken from ChEMBL document CHEMBL1127319, “CNAD: a potent and specific inhibitor of alcohol dehydrogenase” (J Med Chem, 1994).
Blank lines part the entries; values can stand above or below the molecule they belong to.

How the values were obtained:
[1] = Michaelis-Menten constant against mammalian malate dehydrogenase (MDH)
Summary of the method: (§1)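 NAD is varied and the A340 increase from NADH formation is monitored (ε 6.22 mM-1 cm-1). Buffers differ by enzyme: ADH in 0.1 M phosphate, pH 8.0, with ethanol 1.2 mM; GDH in 0.1 M phosphate, pH 7.0, with 10 μM EDTA; LDH and MDH in 0.05 M Tris-HCl, pH 9.0. At least duplicate.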

[2] = tested on: NC(=O)c1ccc[n+]([C@@H]2O[C@H](COP(=O)([O-])OP(=O)(O)OC[C@H]3O[C@@H](n4cnc5c(N)ncnc54)[C@H](O)[C@@H]3O)[C@@H](O)[C@H]2O)c1; experiment: Michaelis-Menten constant against mammalian lactate dehydrogenase (LDH); conditions: Sus scrofa; summary of the method: as §1
[3] = tested on: NC(=O)c1ccc[n+]([C@@H]2O[C@H](COP(=O)([O-])OP(=O)(O)OC[C@H]3O[C@@H](n4cnc5c(N)ncnc54)[C@H](O)[C@@H]3O)[C@@H](O)[C@H]2O)c1; experiment: Michaelis-Menten constant against mammalian glutamate dehydrogenase (GDH); summary of the method: as §1

Chain of Glutamate dehydrogenase 1, mitochondrial (Bos taurus), P00366 (P00366 whole entry): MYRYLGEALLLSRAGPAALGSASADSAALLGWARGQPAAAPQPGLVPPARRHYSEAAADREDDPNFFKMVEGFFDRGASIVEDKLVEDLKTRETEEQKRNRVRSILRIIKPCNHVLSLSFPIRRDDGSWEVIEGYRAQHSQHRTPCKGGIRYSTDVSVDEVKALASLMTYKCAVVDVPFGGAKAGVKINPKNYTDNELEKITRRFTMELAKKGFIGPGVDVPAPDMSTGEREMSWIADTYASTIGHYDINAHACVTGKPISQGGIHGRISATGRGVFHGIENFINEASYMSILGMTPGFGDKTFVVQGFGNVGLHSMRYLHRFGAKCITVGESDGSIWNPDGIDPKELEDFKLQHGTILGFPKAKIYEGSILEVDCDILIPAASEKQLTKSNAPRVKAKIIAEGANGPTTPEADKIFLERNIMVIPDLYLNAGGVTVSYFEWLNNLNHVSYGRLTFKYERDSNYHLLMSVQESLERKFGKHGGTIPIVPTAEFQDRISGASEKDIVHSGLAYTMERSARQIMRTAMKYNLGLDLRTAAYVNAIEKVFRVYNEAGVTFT

- Km [1]: 32 µM
Molecule: NC(=O)c1ccc[n+]([C@@H]2O[C@H](COP(=O)([O-])OP(=O)(O)OC[C@H]3O[C@@H](n4cnc5c(N)ncnc54)[C@H](O)[C@@H]3O)[C@@H](O)[C@H]2O)c1

Molecule: L-lactate dehydrogenase A chain (Homo sapiens) (from UniProt P00338)
- Km [2]: 141 µM

Molecule: Glutamate dehydrogenase 1, mitochondrial (Bos taurus), P00366
- Km [3]: 30 µM
